Active and inactive are the calls of the source.
What was measured:
[1] = tested on: Mus musculus; test: Effect on rectal body temperature in sc dosed mouse assessed as change in temperature after 30 mins by inducible hypothermia test; assay type: functional; details: 0.5 h
In short: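 Rectal temperature measured in mice with a thermistor probe inserted 24 mm, read before and 30 min after s.c. saline or analogue. Change from pre-treatment value calculated for each mouse.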

[2] = tested on: Mus musculus; test: Antinociceptive activity in sc dosed mouse after 5 mins by tail flick test; assay type: functional
In short: (§1)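 Mice, tail-flick by the D'Amour–Smith method. Baseline latency 2–4 s, 10 s cutoff. Tested 5 min after s.c. injection. Response expressed as %MPE = (test−control)/(10−control)×100. 8–12 mice per dose, at least four doses per dose-response curve.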

[3] = tested on: Mus musculus; test: Effect on locomotory activity in sc dosed mouse assessed as change in spontaneous activity after 5 mins by photocell interruption readings; assay type: functional
In short: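 Mice placed in photocell activity cages 5 min after s.c. saline or analogue. Beam interruptions recorded over the next 10 min and expressed as photocell interruption counts.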

[4] = molecular target: Neuronal acetylcholine receptor; alpha4/beta2 (Rattus norvegicus, UniProt P09483+P12390); test: Displacement of [3H]epibatidine from alpha4beta2 nAChR in rat cerebral cortex after 4 hrs by scintillation counting; assay type: tissue-based
Sequence of Neuronal acetylcholine receptor; alpha4/beta2 (P09483 whole entry): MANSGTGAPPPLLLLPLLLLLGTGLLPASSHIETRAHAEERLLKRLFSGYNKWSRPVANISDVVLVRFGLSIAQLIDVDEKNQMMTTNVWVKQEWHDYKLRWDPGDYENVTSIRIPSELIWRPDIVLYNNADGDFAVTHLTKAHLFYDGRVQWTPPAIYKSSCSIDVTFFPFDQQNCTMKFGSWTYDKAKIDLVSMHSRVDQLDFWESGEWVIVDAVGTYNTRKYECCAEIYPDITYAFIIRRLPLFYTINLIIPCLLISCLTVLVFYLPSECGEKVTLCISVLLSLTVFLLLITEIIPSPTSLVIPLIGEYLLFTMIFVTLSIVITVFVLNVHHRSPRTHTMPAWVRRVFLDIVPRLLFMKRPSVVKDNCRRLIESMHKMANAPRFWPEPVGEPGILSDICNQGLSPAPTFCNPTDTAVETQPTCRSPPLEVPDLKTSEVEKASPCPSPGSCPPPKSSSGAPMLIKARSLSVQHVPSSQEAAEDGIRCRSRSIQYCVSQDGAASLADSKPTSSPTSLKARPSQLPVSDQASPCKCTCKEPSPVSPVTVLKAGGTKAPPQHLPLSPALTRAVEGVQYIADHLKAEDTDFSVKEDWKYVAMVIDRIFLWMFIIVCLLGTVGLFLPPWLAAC
Sequence of Neuronal acetylcholine receptor; alpha4/beta2 (P12390 whole entry): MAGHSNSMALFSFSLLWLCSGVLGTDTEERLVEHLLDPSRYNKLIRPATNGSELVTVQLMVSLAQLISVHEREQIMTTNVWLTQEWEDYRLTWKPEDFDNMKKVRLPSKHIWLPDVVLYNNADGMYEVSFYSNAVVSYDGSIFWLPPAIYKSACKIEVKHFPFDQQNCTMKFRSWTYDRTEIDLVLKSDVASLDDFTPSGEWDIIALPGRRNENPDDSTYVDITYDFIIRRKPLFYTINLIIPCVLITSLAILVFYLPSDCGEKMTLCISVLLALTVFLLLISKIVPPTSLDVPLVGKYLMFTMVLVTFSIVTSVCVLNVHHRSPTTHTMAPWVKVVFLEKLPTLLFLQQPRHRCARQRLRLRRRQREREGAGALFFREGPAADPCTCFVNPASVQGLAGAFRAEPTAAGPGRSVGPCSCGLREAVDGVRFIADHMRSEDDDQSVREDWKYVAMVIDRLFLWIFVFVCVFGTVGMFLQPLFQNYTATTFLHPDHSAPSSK
In short: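 Rat cerebral cortex homogenate (3 mg wet weight, washed three times) in 50 mM Tris pH 7.4 with NaCl, KCl, CaCl2, MgCl2. 4 h at room temperature. Filtration onto polyethylenimine-soaked GF/B, scintillation counting. Ki from IC50 by Cheng-Prusoff.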

[5] = tested on: Mus musculus; test: Inhibition of nicotine-induced antinociception in sc dosed mouse assessed as tail withdrawal latency after 5 mins by tail flick test; assay type: functional
[6] = tested on: Mus musculus; test: Inhibition of nicotine-induced antinociception in sc dosed mouse assessed as reaction time taken to jump or lick paw after 5 mins by hot plate test; assay type: functional
[7] = tested on: Mus musculus; test: Antinociceptive activity in sc dosed mouse assessed as reaction time taken to jump or lick paw after 5 mins by hot plate test; assay type: functional
In short: (§2)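 Mice placed in a glass cylinder on a 55.0 °C hot plate. Two control latencies taken at least 10 min apart; normal latency 8–12 s. Jump or paw lick scored. Tested 5 min after s.c. injection, eight mice per dose. %MPE calculated against a 40 s maximum.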

[8] = molecular target: Neuronal acetylcholine receptor subunit alpha-7 (Rattus norvegicus, UniProt Q05941); test: Displacement of [3H]iodo-MLA from alpha7 nAChR in rat cerebral cortex after 2 hrs by scintillation counting; assay type: tissue-based
Sequence of Neuronal acetylcholine receptor subunit alpha-7 (Q05941 whole entry): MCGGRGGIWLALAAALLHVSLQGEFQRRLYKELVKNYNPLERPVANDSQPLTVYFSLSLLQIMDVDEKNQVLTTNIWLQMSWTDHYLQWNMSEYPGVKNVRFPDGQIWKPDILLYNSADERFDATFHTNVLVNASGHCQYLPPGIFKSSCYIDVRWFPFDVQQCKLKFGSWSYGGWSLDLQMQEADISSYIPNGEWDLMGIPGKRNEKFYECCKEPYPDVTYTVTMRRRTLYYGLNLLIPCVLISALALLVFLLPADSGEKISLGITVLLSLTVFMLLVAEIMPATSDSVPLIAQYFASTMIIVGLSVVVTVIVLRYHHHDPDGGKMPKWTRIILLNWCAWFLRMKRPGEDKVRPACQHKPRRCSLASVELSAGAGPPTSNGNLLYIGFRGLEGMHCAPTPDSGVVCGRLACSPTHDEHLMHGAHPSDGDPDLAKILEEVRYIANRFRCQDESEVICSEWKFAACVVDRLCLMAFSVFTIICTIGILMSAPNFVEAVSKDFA
In short: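 Washed rat cerebral cortex homogenate (3 mg wet weight) in Tris pH 7.4 buffer with salts. 2 h on ice. Nonspecific binding defined with 300 µM (−)-nicotine. Filtered onto BSA-soaked GF/B, then microplate scintillation counting.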

[9] = tested on: Mus musculus; test: Inhibition of nicotine-induced antinociception in mouse assessed as reaction time taken to jump or lick paw at 200 ug/kg after 5 mins by hot plate test; assay type: functional
[10] = tested on: Mus musculus; test: Inhibition of nicotine-induced antinociception in mouse assessed as reaction time taken to jump or lick paw at 100 ug/kg after 5 mins by hot plate test; assay type: functional
[11] = tested on: Mus musculus; test: Antinociceptive activity in mouse assessed as reaction time taken to jump or lick paw at 2 mg/kg, sc after 5 mins by hot plate test; assay type: functional; details: route subcutaneous; in short: as §2
[12] = tested on: Mus musculus; test: Antinociceptive activity in mouse at 2 mg/kg, sc after 5 mins by tail flick test; assay type: functional; details: route subcutaneous; in short: as §1
[13] = species: Rattus norvegicus; test: Selectivity ratio of Ki for rat alpha7 nAChR to Ki for rat alpha4beta2 nAChR
[14] = tested on: Mus musculus; test: Inhibition of nicotine-induced antinociception in mouse assessed as reaction time taken to jump or lick paw at 50 ug/kg after 5 mins by hot plate test; assay type: functional
[15] = tested on: Mus musculus; test: Inhibition of nicotine-induced antinociception in mouse assessed as reaction time taken to jump or lick paw at 10000 ug/kg after 5 mins by hot plate test; assay type: functional
[16] = Mus musculus, Tail, sc, 5 min, read-out: ED50

| SMILES | ED50 [1] [mg/kg] | ED50 [2, 16] [mg/kg] | ED50 [3] [mg/kg] | Ki [4] [nM] | AD50 [5] [mg/kg] | AD50 [6] [mg/kg] | ED50 [7] [mg/kg] | Ki [8] [nM] | inhibition in vivo at 0.2 mg/kg [9] [%] | Activity [2] | Activity [7] | ED50 [2] [mg/kg] | inhibition in vivo at 0.1 mg/kg [10] [%] | Activity [11] [%] | Activity [12] [%] | Ratio Ki [13] | inhibition in vivo at 0.05 mg/kg [14] [%] | inhibition in vivo at 10 mg/kg [15] [%] |
| --- | --- | --- | --- | --- | --- | --- | --- | --- | --- | --- | --- | --- | --- | --- | --- | --- | --- | --- |
| Fc1cccc(-c2cc([C@H]3C[C@@H]4CC[C@H]3N4)cnc2Cl)c1 | 0.19 | 1 | 0.07 | 0.012 | 0.0039 | 0.086 | 0.43 | 250 |  |  |  |  |  |  |  |  |  |  |
| COc1ccc(-c2cc([C@H]3C[C@@H]4CC[C@H]3N4)cnc2Cl)cc1 | 0.79 | 2.36 | 0.43 | 0.022 | 0.01 |  | 1.1 | 175 | 10 |  |  |  |  |  |  |  |  |  |
| c1cnc2cc3c(cc2n1)[C@@H]1CNC[C@H]3C1 |  |  |  |  |  |  |  |  |  | inactive | inactive |  |  |  |  |  |  |  |
| CN1CCC[C@H]1c1cccnc1 [NICOTINE] | 1 | 1.3 | 0.5 |  |  |  | 0.65 |  |  |  |  |  |  |  |  |  |  |  |
| Clc1ccc([C@@H]2C[C@H]3CC[C@@H]2N3)cn1 (stereo in doubt; (-)-1) [(+)-EPIBATIDINE] |  |  |  |  |  |  |  |  |  |  |  | 0.0066 |  |  |  |  |  |  |
| Clc1ccc([C@@H]2C[C@H]3CC[C@@H]2N3)cn1 (stereo in doubt; (+)-1) [(+)-EPIBATIDINE] | 0.004 | 0.0061 | 0.001 |  |  |  | 0.004 |  |  |  |  |  |  |  |  |  |  |  |
| Clc1ccc(-c2cc([C@H]3C[C@@H]4CC[C@H]3N4)cnc2Cl)cc1 | 0.89 | 2.6 | 0.53 | 0.039 | 0.001 |  | 2 | 209 |  |  |  |  | 10 |  |  |  |  |  |
| CN(C)c1cccc(-c2cc([C@H]3C[C@@H]4CC[C@H]3N4)cnc2Cl)c1 | 3.3 |  |  | 0.009 | 0.02 | 0.56 |  | 1100 |  |  |  |  |  | 0 | 0 |  |  |  |
| Clc1cccc(-c2cc([C@H]3C[C@@H]4CC[C@H]3N4)cnc2Cl)c1 | 0.38 | 3.4 | 0.06 | 0.013 | 0.0022 | 0.08 | 4.2 | 30.5 |  |  |  |  |  |  |  | 2000 |  |  |
| COc1cccc(-c2cc([C@H]3C[C@@H]4CC[C@H]3N4)cnc2Cl)c1 | 0.7 | 0.7 | 0.2 | 0.019 | 0.029 |  | 0.8 | 558 |  |  |  |  | 0 |  |  |  |  |  |
| Nc1cccc(-c2cc([C@H]3C[C@@H]4CC[C@H]3N4)cnc2Cl)c1 | 0.31 | 0.34 | 0.03 | 0.017 | 0.00014 | 0.026 | 0.3 | 256 |  |  |  |  |  |  |  |  |  |  |
| O=[N+]([O-])c1ccc(-c2cc([C@H]3C[C@@H]4CC[C@H]3N4)cnc2Cl)cc1 | 0.23 | 0.46 | 0.24 | 0.015 | 0.007 |  | 0.38 | 250 |  |  |  |  |  |  |  |  | 17 |  |
| Clc1ncc([C@H]2C[C@@H]3CC[C@H]2N3)cc1-c1cccc(Br)c1 | 0.67 | 0.54 | 0.11 | 0.016 | 0.01 | 0.22 | 2.2 | 85 |  |  |  |  |  |  |  |  |  |  |
| O=[N+]([O-])c1cccc(-c2cc([C@H]3C[C@@H]4CC[C@H]3N4)cnc2Cl)c1 | 1.4 | 4.6 | 0.9 | 0.008 | 0.00025 | 0.18 | 3.2 | 229 |  |  |  |  |  |  |  |  |  |  |
| Clc1ncc([C@H]2C[C@@H]3CC[C@H]2N3)cc1-c1ccccc1 | 0.4 | 0.7 | 0.35 | 0.021 | 0.28 |  | 1 | 260 |  |  |  |  |  |  |  |  |  | 30 |
| Nc1ccc(-c2cc([C@H]3C[C@@H]4CC[C@H]3N4)cnc2Cl)cc1 | 1.1 | 5 | 0.52 | 0.034 | 0.006 |  | 4.5 | 234 |  |  |  |  | 0 |  |  |  |  |  |
| Fc1ccc(-c2cc([C@H]3C[C@@H]4CC[C@H]3N4)cnc2Cl)cc1 | 0.33 | 2.48 | 0.33 | 0.017 | 0.0005 |  | 1.27 | 309 |  |  |  |  | 30 |  |  |  |  |  |

From ChEMBL document CHEMBL1154863 (J Nat Prod, 2010)
